rCAG RNA binder: molecules binding r(CAG) RNA repeats; r(CAG) RNA repeat, TO-PRO-1 dye displacement fluorescence; inhibition, % at 3 µM; actives 1.3% (n = 370,000); AID 651821;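 active = inhibition above the plate cutoff, the mean of all test compounds on that plate plus 3 SD, cut at about 35% in these data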;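 also: 0% = DMSO alone and 100% = 100 µM mitoxantrone as full dye displacement; higher means more dye released from RNA so lower well fluorescence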
Granule exo inh: lytic granule exocytosis inhibition; actives 0.66% (n = 360,000); inhibition, % at 10 µM; TALL-104 LAMP-1 surface exposure, flow cytometry; cells stimulated with thapsigargin and PMA;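 active = inhibition above about 55%, limit read from the data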
MPTP inh: inhibitors of mitochondrial permeability transition pore. isolated mouse mitochondria, Ca2+ swelling absorbance, 30 min. inhibition, % at 10 µM. actives 1.4% (n = 360,000). AID 602449;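 active = inhibition of 50% or more, scaled per plate between neutral and stimulator controls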;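 also: 0% = DMSO wells given calcium and 100% = 1 mM EGTA wells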
B2AR ag: activates human beta-2 adrenergic receptor causing internalization. P07550. Am2.2-beta2AR cells, FAP receptor internalization, flow cytometry. response, % (test concentration not listed). actives 0.43% (n = 340,000);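 active = response above a set limit, near 3 SD of response in nonfluorescent compounds, cut at about 42% in these data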
Target sequence (P07550 whole entry, looked up): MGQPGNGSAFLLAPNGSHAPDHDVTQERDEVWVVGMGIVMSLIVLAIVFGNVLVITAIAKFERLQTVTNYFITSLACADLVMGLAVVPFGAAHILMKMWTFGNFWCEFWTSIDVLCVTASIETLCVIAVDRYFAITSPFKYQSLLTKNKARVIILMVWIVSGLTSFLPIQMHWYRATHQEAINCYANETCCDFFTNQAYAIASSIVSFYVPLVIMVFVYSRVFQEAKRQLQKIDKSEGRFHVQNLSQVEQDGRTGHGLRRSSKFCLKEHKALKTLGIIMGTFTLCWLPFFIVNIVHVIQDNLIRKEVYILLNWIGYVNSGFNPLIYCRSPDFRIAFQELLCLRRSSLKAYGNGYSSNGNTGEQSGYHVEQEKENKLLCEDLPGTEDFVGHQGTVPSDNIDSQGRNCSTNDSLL
T cell modulator: T cell immune modulators affecting CD8 T cell-vesicle binding | 2C CD8+ T cell-vesicle binding, flow cytometry; hits give low values | response (vesicle binding), % at 7 µM | actives 0.068% (n = 330,000) | AID 2052;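 active = response, share of CD8 T cells binding vesicles, and their 90th percentile fluorescence all below set limits, cut at about 80% in these data, passing the limit was not always enough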;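 also: values below 100% mean blocked vesicle binding to the CD8+ T cells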
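System: murine 2C transgenic CD8+ T lymphocytes; also added: QL9-loaded Drosophila micro-vesicles; times: binding 1.5 h at 37 °C; measured by: flow cytometry, PE anti-B7-1 (FL2) versus Alexa647 anti-CD8 (FL8), PFA-fixed; control set: Peptide-free naked vesicles (low) and QL9 vesicles with 0.7% DMSO vehicle (high)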
V-ATPase pH: alters yeast V-ATPase proton transport. S. cerevisiae, pHLuorin cytosolic pH fluorescence. response, % at 10 µM. actives 0.37% (n = 350,000). AID 504577; in the data active = response mostly above about 7.3%, no sharp cut-off; inactive = mostly below about 5.4%; also: actives read high
* marks the source's active call; other numbers are inactive results; ! = not active in a repeat. Hits are enriched below; roughly 3.8% of the tested compounds scored in any of these assays.

Results for CN(C)CCC(=O)N1C/C(=C/c2ccccc2)C(=O)/C(=C\c2ccccc2)C1 ?
rCAG RNA binder: 0; Granule exo inh: 68*; MPTP inh: -1; B2AR ag: 21; V-ATPase pH: 11

How did O=C(O)CSC1CC(=O)N(c2ccc(Cl)cc2)C1=O (stereo not drawn) do in these assays?
rCAG RNA binder: 3; Granule exo inh: 1; MPTP inh: -2; B2AR ag: 4; T cell modulator: 767; V-ATPase pH: -8

What do the screens show for `COc1ccc(NC(=O)CCc2nc(-c3ccc(C)cc3)no2)cc1Cl`?
rCAG RNA binder: 1; Granule exo inh: -11; MPTP inh: 20; B2AR ag: 2; T cell modulator: 263; V-ATPase pH: 6

How did CCOC(=O)COc1ccc2ccccc2c1/C=C/[N+](=O)[O-] do in these assays?
rCAG RNA binder: 8; Granule exo inh: 5; MPTP inh: 1; B2AR ag: 44*; T cell modulator: 285; V-ATPase pH: -2

Results for COc1ccc(S(=O)(=O)/N=C2\C=C(Nc3ccc(O)cc3)C(=O)c3ccccc32)cc1 ?
rCAG RNA binder: 22; Granule exo inh: 68*; MPTP inh: 10; B2AR ag: 52*; T cell modulator: 200; V-ATPase pH: 0

How did O=S(=O)(NC1CCN(Cc2ccccc2)CC1)c1cccc(S(=O)(=O)N2CCOCC2)c1 do in these assays?
rCAG RNA binder: -4; Granule exo inh: -2; MPTP inh: 1; B2AR ag: 7; T cell modulator: 370; V-ATPase pH: 15*

How did O=[N+]([O-])c1ccccc1-c1ccc(C(=S)N2CCCC2)o1 do in these assays?
rCAG RNA binder: 12; Granule exo inh: 3; MPTP inh: -1; B2AR ag: 3; T cell modulator: 374; V-ATPase pH: 1

Results for COP(N)(=O)C(CC(C)C)NC(=O)OCc1ccccc1 (stereo not drawn) ?
rCAG RNA binder: 0

What do the screens show for `CCNC(=O)c1cc2c(=O)n3cccc(C)c3nc2n(CCc2ccccc2)c1=N`?
rCAG RNA binder: 9; Granule exo inh: -2; MPTP inh: 0; B2AR ag: 89*; T cell modulator: 165; V-ATPase pH: -3

What do the screens show for `O=C(CSc1nc2ccccc2c(=O)[nH]1)c1cccs1`?
rCAG RNA binder: 4; Granule exo inh: 10; MPTP inh: -1; B2AR ag: -9; T cell modulator: 838; V-ATPase pH: -3

What do the screens show for `Cc1noc(C)c1CSCC(=O)Nc1cc(S(=O)(=O)N2CCCCC2)ccc1OC(C)C`?
rCAG RNA binder: 1; Granule exo inh: -4; MPTP inh: -1; B2AR ag: 5; T cell modulator: 212; V-ATPase pH: -3

How did Cn1c2ccccc2c2ccc3c(c21)C(=O)C=CC3=O do in these assays?
rCAG RNA binder: 33; Granule exo inh: 106*; MPTP inh: 2; B2AR ag: 76*; V-ATPase pH: 6

Results for Cc1noc(NS(=O)(=O)c2ccc(N/C=C\C(=O)c3ccncc3)cc2)c1C ?
rCAG RNA binder: 6; Granule exo inh: 5; MPTP inh: 0; B2AR ag: 0; T cell modulator: 208; V-ATPase pH: -2

How did COc1cc(/C=C2/C(=N)N3N=C(CC(=O)N4CCOCC4)SC3=NC2=O)ccc1OCc1ccccc1F do in these assays?
Granule exo inh: 1; MPTP inh: -3; B2AR ag: -1; T cell modulator: 470; V-ATPase pH: -1

How did O=C(O)CSCC(=O)Nc1ccc(-c2nc3ccccc3s2)cc1 do in these assays?
rCAG RNA binder: 39*; Granule exo inh: 13; MPTP inh: 2; B2AR ag: 4; T cell modulator: 233; V-ATPase pH: 3

How did COc1ccc(C(=O)/C=C/C(=O)N(CC(=O)NC2CCCCC2)Cc2cccs2)c(O)c1 do in these assays?
rCAG RNA binder: 4; Granule exo inh: 53; MPTP inh: -7; B2AR ag: 115*; T cell modulator: 630; V-ATPase pH: -1

What do the screens show for `Cc1ccc(OCCOC(=O)c2c(-c3ccccc3)noc2C)cc1`?
rCAG RNA binder: -2; Granule exo inh: 73*; MPTP inh: 0; B2AR ag: 1; T cell modulator: 351; V-ATPase pH: 3

What do the screens show for `CC(=O)Nc1ccc2c(c1)Cc1cc(N3C(=O)C=CC3=O)ccc1-2`?
rCAG RNA binder: 8; Granule exo inh: 46; MPTP inh: 4; B2AR ag: 44*; V-ATPase pH: -3

What do the screens show for `COC(=O)[C@]12CCCCC=C1N(Cc1ccc(OC)cc1)C(=O)[C@@H]2CC(=O)N1CCCC1`?
rCAG RNA binder: 0

What do the screens show for `COc1cc(/C=C(\CC(=O)O)c2nc3ccccc3s2)cc(OC)c1O`?
rCAG RNA binder: 14; Granule exo inh: -7; MPTP inh: 1; B2AR ag: 5; T cell modulator: 238; V-ATPase pH: -6

How did CC(C)[C@@H](C)/C=C/[C@@H](C)[C@H]1CC[C@@H]2[C@]1(C)CCC1[C@]23C=C[C@]2(C[C@@H](O)CC[C@]12C)N(c1cnccn1)O3 (stereo partly drawn) do in these assays?
rCAG RNA binder: 2

What do the screens show for `Cn1c(=O)c([N+](=O)[O-])c(Cl)c2ccccc21`?
rCAG RNA binder: 1; Granule exo inh: 71*; MPTP inh: -2; B2AR ag: 89*; V-ATPase pH: 32*

Results for COc1ccccc1NC(=O)C(C)OC(=O)Cc1n[nH]c(=O)c2ccccc12 (stereo not drawn) ?
rCAG RNA binder: 2; Granule exo inh: -2; MPTP inh: -2; B2AR ag: 4; T cell modulator: 314; V-ATPase pH: 16*

How did CCCCC(CC)CN=C(N)NC(N)=NCCCCCCN=C(N)NC(N)=NCC(CC)CCCC (stereo not drawn) do in these assays?
Granule exo inh: 19; MPTP inh: -2; B2AR ag: -552; T cell modulator: 475; V-ATPase pH: 84*

Results for COc1ccc(S(=O)(=O)N2CCC(O)(c3ccc(Cl)cc3)CC2)cc1OC ?
rCAG RNA binder: 0; Granule exo inh: 6; MPTP inh: 8; B2AR ag: -40; T cell modulator: 891; V-ATPase pH: 17*

What do the screens show for `CC(COc1ccc(OC(F)(F)F)cc1)CN1CCC(C(O)(c2ccccc2)c2ccccc2)CC1` (stereo not drawn)?
rCAG RNA binder: 3

Results for S=C(NCCSCc1ccc(Cl)c(Cl)c1)Nc1ccccc1 ?
rCAG RNA binder: -2; Granule exo inh: 1; MPTP inh: 39; B2AR ag: 47*; T cell modulator: 544; V-ATPase pH: 1

Results for COc1ccc(C(=O)/C(=C\c2ccco2)N2C=CC=CC2=C(C#N)C#N)cc1 ?
Granule exo inh: 65*; MPTP inh: 0; B2AR ag: 60*; T cell modulator: 138; V-ATPase pH: -4

Results for COC1=CC(=O)C(C2CC(=O)c3c(O)cc(O)cc3O2)=CC1=O (stereo not drawn) ?
rCAG RNA binder: 20; Granule exo inh: 67*; MPTP inh: 0; B2AR ag: 9; V-ATPase pH: 10

Results for CC(C)CN(Cc1cc(=O)oc2cc3c(cc12)CCCC3)CC(C)C ?
rCAG RNA binder: 2; Granule exo inh: 24; MPTP inh: 5; B2AR ag: -4; T cell modulator: 76*; V-ATPase pH: -1

Source: PubChem (several laboratories)
